Key:
[1] = target: Misshapen-like kinase 1 (Homo sapiens) (UniProt Q8N4C8); test: Inhibition of ZC3 Lys2 labeling site in human Huh-7 cell lysate at 1 uM by KiNativ Profiling analysis relative to control; type: subcellular
[2] = target: T1, Dual specificity mitogen-activated protein kinase kinase 3 (Homo sapiens) (UniProt P46734); test: Inhibition of MAP2K3 Lys2 labeling site in human A-375 cells at 0.05 uM by KiNativ Profiling analysis relative to control; type: cell-based
T1 sequence (whole entry): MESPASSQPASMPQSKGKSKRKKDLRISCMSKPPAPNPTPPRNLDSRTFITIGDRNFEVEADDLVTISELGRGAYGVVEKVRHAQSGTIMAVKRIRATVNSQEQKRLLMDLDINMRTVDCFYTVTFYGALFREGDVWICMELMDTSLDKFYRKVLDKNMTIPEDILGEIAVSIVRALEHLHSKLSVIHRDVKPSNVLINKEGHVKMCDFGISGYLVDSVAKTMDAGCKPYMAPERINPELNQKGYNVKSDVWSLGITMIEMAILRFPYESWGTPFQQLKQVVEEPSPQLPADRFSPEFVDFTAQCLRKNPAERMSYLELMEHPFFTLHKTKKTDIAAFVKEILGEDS

[3] = target: TRAF2 and NCK-interacting protein kinase (Homo sapiens) (UniProt Q9UKE5); test: Inhibition of ZC2/TNIK Lys2 labeling site in human A-375 cells at 0.5 uM by KiNativ Profiling analysis relative to control; type: cell-based
[4] = target: T2, Serine/threonine-protein kinase Chk1 (Homo sapiens) (UniProt O14757); test: Inhibition of CHK1 Lys2 labeling site harbouring DIKPENLLLDER in human A-375 cells at 5 uM by KiNativ Profiling analysis relative to control; type: cell-based
T2 sequence (whole entry): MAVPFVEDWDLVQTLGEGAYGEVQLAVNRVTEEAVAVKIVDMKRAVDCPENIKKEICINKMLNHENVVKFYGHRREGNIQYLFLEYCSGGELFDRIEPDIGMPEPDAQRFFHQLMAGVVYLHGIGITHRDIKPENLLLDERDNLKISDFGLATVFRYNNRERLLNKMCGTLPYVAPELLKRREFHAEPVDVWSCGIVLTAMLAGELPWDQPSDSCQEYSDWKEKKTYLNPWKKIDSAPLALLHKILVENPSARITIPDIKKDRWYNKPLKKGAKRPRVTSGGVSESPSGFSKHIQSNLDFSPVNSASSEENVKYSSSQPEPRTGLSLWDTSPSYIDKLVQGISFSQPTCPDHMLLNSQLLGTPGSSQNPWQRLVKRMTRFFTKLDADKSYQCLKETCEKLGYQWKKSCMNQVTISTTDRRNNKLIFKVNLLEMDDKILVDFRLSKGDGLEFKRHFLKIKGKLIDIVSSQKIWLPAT
Summary of the method: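 Live A375 melanoma cells were treated with compound at 5 or 0.5 μM. The cells were then lysed, and the lysates were labeled with a lysine-reactive ATP or ADP-biotin acyl probe (KiNativ). Inhibition is the compound's protection of each kinase labeling-site peptide from probe labeling, relative to untreated control.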

[5] = target: T1, Dual specificity mitogen-activated protein kinase kinase 3 (Homo sapiens); test: Inhibition of MAP2K3 Lys2 labeling site in human A-375 cells at 5 uM by KiNativ Profiling analysis relative to control; type: cell-based
[6] = target: T3, Serine/threonine-protein kinase NLK (Homo sapiens) (UniProt Q9UBE8); test: Inhibition of NLK Lys2 labeling site in human A-375 cells at 0.05 uM by KiNativ Profiling analysis relative to control; type: cell-based
T3 sequence (whole entry): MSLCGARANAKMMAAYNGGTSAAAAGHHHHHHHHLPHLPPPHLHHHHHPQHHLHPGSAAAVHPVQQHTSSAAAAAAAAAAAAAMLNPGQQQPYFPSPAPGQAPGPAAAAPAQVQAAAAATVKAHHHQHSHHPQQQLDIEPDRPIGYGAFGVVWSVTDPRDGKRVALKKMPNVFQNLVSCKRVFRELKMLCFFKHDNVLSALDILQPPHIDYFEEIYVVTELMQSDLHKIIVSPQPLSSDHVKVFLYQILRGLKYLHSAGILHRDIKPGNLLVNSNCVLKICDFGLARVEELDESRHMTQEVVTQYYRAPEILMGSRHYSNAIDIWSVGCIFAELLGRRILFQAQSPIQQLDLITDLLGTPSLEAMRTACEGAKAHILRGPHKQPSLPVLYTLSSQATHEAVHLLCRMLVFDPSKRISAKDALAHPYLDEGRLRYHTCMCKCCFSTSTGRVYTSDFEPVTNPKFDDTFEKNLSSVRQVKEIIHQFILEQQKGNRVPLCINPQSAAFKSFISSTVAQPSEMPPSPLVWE

[7] = target: Serine/threonine-protein kinase Nek7 (Homo sapiens) (UniProt Q8TDX7); test: Inhibition of NEK7 Lys2 labeling site in human A-375 cells at 5 uM by KiNativ Profiling analysis relative to control; type: cell-based
[8] = target: Serine/threonine-protein kinase WNK1 (Homo sapiens) (UniProt Q9H4A3); test: Inhibition of Wnk1 Lys2 labeling site in human A-375 cells at 5 uM by KiNativ Profiling analysis relative to control; type: cell-based
[9] = target: T4, Serine/threonine-protein kinase STK11 (Homo sapiens) (UniProt Q15831); test: Inhibition of LKB1 Lys2 labeling site in human A-375 cells at 0.05 uM by KiNativ Profiling analysis relative to control; type: cell-based
T4 sequence (whole entry): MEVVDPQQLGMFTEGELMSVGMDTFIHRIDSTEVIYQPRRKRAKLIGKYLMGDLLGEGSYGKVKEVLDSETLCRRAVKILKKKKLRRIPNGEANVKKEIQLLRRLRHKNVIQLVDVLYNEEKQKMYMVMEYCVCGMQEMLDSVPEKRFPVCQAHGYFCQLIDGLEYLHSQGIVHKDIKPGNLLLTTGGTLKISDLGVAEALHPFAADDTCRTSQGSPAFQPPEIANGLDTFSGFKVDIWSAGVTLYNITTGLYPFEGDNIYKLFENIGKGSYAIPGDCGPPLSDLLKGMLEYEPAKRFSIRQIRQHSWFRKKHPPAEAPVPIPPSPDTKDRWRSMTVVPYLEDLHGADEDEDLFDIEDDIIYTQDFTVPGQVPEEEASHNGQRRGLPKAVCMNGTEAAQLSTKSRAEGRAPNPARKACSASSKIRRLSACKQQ

[10] = target: Tyrosine-protein kinase JAK1 (Homo sapiens) (UniProt P23458); test: Inhibition of JAK1 in human A-375 cells at 5 uM by KiNativ Profiling analysis relative to control; type: cell-based
[11] = target: DNA-PK/Ku70/Ku85 (Homo sapiens) (UniProt P78527+P12956+P13010); test: Inhibition of DNAPK ATP labeling site harbouring KGGSWIQEINVAEKNWYPR in human A-375 cells at 0.05 uM by KiNativ Profiling analysis relative to control; type: cell-based
[12] = target: Serine/threonine-protein kinase PLK1 (Homo sapiens) (UniProt P53350); test: Inhibition of PLK1 Lys1 labeling site in human A-375 cells at 0.5 uM by KiNativ Profiling analysis relative to control; type: cell-based
Sequence of Serine/threonine-protein kinase PLK1 (Homo sapiens) (P53350 whole entry): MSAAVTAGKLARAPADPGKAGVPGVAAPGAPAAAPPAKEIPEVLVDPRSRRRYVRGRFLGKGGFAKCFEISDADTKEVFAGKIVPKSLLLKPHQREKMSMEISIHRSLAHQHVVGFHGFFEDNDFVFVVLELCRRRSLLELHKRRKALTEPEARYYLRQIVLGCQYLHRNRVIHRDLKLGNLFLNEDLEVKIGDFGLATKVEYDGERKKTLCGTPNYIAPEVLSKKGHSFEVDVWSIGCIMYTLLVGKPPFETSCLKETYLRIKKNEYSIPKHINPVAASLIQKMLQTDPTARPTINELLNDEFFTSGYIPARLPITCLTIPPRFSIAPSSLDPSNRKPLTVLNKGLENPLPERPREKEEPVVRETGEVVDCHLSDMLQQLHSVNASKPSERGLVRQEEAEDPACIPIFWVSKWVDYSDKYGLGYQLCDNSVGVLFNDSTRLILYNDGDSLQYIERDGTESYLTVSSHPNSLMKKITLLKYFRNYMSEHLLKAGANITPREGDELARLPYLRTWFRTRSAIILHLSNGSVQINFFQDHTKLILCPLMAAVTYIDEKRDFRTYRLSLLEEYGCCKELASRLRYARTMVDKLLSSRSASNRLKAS

Sequence of Serine/threonine-protein kinase WNK1 (Homo sapiens) (Q9H4A3 whole entry, looked up): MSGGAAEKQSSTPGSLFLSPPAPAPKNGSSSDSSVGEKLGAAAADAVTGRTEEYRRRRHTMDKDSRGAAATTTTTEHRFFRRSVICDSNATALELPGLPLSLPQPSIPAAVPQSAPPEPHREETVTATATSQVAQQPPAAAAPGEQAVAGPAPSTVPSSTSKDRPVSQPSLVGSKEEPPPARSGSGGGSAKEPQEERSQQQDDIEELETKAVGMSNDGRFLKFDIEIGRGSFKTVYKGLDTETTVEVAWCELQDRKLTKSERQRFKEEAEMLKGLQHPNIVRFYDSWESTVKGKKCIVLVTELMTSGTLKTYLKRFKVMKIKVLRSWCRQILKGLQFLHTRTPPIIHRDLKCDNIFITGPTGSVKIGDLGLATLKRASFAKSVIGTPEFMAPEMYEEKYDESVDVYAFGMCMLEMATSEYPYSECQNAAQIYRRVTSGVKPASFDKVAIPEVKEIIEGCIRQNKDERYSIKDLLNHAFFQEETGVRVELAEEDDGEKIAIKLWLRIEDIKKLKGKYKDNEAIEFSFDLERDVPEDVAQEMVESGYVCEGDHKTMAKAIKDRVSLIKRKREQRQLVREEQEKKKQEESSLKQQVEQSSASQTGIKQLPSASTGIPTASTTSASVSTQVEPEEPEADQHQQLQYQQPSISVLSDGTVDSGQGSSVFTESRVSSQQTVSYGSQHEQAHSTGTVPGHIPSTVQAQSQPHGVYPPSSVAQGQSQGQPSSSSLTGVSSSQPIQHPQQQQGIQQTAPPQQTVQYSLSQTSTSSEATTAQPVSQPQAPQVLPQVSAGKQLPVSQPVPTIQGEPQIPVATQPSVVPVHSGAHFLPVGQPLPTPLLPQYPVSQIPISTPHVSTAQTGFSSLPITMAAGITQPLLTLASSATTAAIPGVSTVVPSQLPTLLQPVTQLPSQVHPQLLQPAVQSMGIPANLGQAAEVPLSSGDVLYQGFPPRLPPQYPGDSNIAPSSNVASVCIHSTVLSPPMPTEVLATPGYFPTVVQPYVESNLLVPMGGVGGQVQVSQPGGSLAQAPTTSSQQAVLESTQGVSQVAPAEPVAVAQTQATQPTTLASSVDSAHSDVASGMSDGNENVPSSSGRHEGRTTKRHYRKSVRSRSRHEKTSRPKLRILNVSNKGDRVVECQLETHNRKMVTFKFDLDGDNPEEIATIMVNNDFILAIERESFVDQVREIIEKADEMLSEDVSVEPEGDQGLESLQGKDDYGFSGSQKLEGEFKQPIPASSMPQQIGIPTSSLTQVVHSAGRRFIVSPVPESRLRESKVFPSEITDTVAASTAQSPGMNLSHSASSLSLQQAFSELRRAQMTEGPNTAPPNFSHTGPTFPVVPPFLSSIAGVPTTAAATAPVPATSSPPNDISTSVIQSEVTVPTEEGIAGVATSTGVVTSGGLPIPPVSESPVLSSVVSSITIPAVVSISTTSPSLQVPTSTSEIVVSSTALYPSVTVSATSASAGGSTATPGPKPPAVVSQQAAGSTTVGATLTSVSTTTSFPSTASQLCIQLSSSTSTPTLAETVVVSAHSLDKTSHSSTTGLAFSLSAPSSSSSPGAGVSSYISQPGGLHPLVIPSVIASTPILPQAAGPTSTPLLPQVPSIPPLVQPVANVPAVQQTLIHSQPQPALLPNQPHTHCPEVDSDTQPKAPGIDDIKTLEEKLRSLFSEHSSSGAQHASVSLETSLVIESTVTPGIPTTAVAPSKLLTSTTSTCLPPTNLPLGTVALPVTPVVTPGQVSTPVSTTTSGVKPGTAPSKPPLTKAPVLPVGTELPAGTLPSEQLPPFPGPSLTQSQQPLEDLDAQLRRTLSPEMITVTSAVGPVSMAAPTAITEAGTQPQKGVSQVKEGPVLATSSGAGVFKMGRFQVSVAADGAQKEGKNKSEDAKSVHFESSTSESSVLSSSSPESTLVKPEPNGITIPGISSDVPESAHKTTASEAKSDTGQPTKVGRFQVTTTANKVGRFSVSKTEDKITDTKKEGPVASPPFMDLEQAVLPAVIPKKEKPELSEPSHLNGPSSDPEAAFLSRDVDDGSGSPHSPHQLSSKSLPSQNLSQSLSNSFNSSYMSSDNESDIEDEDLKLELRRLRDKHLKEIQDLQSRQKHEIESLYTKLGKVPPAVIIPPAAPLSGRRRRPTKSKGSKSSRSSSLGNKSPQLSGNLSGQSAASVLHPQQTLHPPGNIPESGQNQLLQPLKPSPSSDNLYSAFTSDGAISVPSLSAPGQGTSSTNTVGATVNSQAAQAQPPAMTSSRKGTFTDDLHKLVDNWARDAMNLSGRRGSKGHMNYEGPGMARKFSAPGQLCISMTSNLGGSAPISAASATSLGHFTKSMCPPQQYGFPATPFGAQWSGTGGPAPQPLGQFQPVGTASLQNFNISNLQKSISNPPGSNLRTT
Sequence of Misshapen-like kinase 1 (Homo sapiens) (Q8N4C8 whole entry, looked up): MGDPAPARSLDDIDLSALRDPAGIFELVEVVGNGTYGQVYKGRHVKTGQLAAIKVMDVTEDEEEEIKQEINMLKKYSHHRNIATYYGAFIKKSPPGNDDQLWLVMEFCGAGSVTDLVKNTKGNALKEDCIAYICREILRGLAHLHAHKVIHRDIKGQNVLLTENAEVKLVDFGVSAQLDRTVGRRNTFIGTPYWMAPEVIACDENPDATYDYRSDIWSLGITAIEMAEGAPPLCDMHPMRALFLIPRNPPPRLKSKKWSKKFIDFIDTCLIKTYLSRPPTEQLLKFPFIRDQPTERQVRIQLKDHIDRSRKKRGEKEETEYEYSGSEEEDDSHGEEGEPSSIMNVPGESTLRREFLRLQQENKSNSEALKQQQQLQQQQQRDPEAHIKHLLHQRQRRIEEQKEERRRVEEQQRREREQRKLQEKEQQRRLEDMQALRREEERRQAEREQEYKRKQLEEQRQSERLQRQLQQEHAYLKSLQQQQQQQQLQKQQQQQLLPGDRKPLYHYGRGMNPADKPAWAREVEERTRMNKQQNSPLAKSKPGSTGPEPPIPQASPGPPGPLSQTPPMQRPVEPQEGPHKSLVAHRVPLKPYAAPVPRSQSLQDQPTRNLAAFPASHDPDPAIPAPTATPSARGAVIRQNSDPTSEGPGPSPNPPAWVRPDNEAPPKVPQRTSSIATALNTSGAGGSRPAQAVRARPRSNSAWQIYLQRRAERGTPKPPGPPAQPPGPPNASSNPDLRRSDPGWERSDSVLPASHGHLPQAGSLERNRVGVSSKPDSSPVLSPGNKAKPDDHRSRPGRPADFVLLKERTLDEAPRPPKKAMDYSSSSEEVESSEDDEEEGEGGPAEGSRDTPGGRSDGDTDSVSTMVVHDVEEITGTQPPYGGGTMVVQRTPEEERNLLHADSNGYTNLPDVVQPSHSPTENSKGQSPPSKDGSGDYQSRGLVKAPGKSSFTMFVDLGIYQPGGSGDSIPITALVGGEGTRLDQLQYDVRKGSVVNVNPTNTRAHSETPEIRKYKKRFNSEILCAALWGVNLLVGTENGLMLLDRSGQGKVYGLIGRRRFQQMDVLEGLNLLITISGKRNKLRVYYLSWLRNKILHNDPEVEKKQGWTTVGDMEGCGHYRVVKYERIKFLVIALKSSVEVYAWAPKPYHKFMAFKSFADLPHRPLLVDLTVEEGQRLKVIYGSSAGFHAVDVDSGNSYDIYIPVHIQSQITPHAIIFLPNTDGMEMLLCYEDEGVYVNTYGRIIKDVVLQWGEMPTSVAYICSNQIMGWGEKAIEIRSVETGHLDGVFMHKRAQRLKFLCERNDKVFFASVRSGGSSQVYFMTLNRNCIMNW
Sequence of Serine/threonine-protein kinase Nek7 (Homo sapiens) (Q8TDX7 whole entry, looked up): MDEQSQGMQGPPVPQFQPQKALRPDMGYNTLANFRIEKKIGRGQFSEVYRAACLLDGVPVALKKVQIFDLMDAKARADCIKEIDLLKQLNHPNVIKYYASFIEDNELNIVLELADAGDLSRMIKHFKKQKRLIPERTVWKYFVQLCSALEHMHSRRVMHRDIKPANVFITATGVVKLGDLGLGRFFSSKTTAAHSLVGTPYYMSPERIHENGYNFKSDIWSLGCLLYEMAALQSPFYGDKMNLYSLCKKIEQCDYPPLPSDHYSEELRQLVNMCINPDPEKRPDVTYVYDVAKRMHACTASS

Compound | inhibition [1] [%] | inhibition [2] [%] | inhibition [3] [%] | inhibition [4] [%] | inhibition [5] [%] | inhibition [6] [%] | inhibition [7] [%] | inhibition [8] [%] | inhibition [9] [%] | inhibition [10] [%] | inhibition [11] [%] | inhibition [12] [%]
CNc1cc(Oc2cc(C(=O)Nc3cc(-n4cnc(C)c4)cc(C(F)(F)F)c3)ccc2C)ncn1 | 24.1 | – | – | – | – | – | – | – | – | – | – | –
CCN1CCN(Cc2ccc(NC(=O)c3ccc(C)c(Oc4ccnc5[nH]ccc45)c3)cc2C(F)(F)F)CC1 | – | 12.6 | 70.8 | 40.1 | -5.7 | -5.6 | 6.4 | -5.5 | 13.1 | 3.9 | 6.7 | -3.8
CCN1CCN(Cc2ccc(NC(=O)c3ccc(C)c(/C=C/c4cnc5[nH]ccc5c4OC)c3)cc2C(F)(F)F)CC1 | – | 2.6 | 48.1 | -4.8 | -6.9 | 13.8 | 3.1 | 14.3 | 28.3 | 27 | -3.2 | -5.2
CNc1cc(Oc2cc(C(=O)Nc3cc(N4CCN(C)CC4)cc(C(F)(F)F)c3)ccc2C)ncn1 | 2.7 | – | – | – | – | – | – | – | – | – | – | –
